Consider two sequences from article PMC4627538 (Journal of Diabetes Investigation, 2015).

Bridge positions count the residues as written; N and C are the ends. Ends that are not written are not given here.

Assay [1] deals with maltase glucoamylase (MGAM). Put plainly: Phage ELISA, binding of phage clones to MGAM. On the set-up: species or system rat. Conditions: displayed on phage, judged from ELISA signals, Figure 1.
In assay [2] the test system is background proteins (BSA and anti-MGAM antibodies). The assay can be described thus: Phage ELISA, binding of phage clones to background. The method in brief: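 Wells coated overnight at 4°C with anti-MGAM antibodies (5 µg/mL) in PBS, blocked 90 min at room temperature with 2% BSA/PBS, with no MGAM added. 5×10^9 pfu of each phage clone in 0.05% PBST incubated 60 min, then washed five times with 0.1% PBST. Bound phage detected with HRP anti-M13 monoclonal antibody and TMB at A450. Triplicates, mean ± SD.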
(In general: In an ELISA, binding on a coated surface is turned into a signal by an enzyme label.)

In the case of “CTHYGFRGC (disulfide 1-9 (inferred)) [C1]”, the “affinity towards the target (MGAM), comparison between phage clones” value in assay [1] is reported as “higher affinity towards the target than those obtained with specific elution”. Moreover, the “binding of phage clones to background proteins” value in assay [2] is given as “lower background binding”.
For “CGHHHRDYC (disulfide 1-9 (inferred)) [C2]” the same measures were “higher affinity towards the target than those obtained with specific elution” and “lower background binding”.
